From PubChem
Avidin fluor: compound fluoresces at 488/530 nm on avidin beads; compound fluorescence 488/530 nm, flow cytometry; stronger effect = higher value; 220,000 compounds, 0.38% hits; fluorescence (KMESF) at 10 µM; AID 1775; in the data active = fluorescence above about 47
Arr AP2 block: inhibitors of human beta-arrestin and AP2 interaction; 340,000 compounds, 0.31% hits; inhibition, % at 10 µM; FITC-arrestin peptide / GST-AP2 beads, flow cytometry; AP2 beta2 appendage carries R879A mutation;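 active = inhibition above a set limit, near 3 SD of compounds lacking own fluorescence, cut at about 54% in these data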;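 also: plate controls were DMSO wells for no effect and 5 µM unlabelled arrestin peptide for full effect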
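System: GST-tagged AP2 beta2-adaptin appendage (R879A) on 4 µm glutathione beads / Reagent: FITC-arrestin peptide, 50 nM / Detection: HyperCyt-sampled flow cytometry, FL1 channel, ex 488/em 535 nm / Timing: 12 min plus 1 h, RT / Buffer or medium: PBS plus Tween 20 (0.05%) and BSA (0.1%)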
GSH fluor: compound fluoresces at 488/530 nm on GSH beads. AID 1776. fluorescence (KMESF) at 10 µM. 190,000 compounds, 0.25% hits. GSH beads flow cytometry, compound fluorescence 488/530 nm; stronger effect = higher value; in the data active = fluorescence above about 89;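 also: glutathione beads carrying GST-tagged Bcl family fusion proteins plus one bare bead set; values are compound well signal with DMSO vehicle wells as background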
DSG3 Ab inh: blocks pemphigus antibody binding to human desmoglein-3 | P32926 | DSG3-coupled beads, scFv-anti-DSG3-GFP binding, flow cytometry; stronger effect = lower value | binding (percent of control), % at 10 µM | 310,000 compounds, 0.48% hits | AID 588358;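 active = binding more than 3 SD below its plate's average and above zero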
* = called active by the depositor; ? = inconclusive; / = no result shown. Hits are enriched below; roughly 1.1% of the tested compounds scored in any of these assays.

SMILES	Avidin fluor	Arr AP2 block	GSH fluor	DSG3 Ab inh
CC#CC[N+](C)(C)CCCCCCCCCC	47*	-15	/	113
O=C(CCNC(=O)c1ccc([N+](=O)[O-])cc1)Nc1ccccc1N1CCCCC1	/	0	/	113
Cc1ccc(/C=C2\SC(=S)N(C3CCS(=O)(=O)C3)C2=O)o1 (stereo not given)	11	29	19	85
Cc1oc(S(=O)(=O)N2CCCCC2)cc1NC(=O)Nc1ccc(F)cc1	7	-21	/	91*
CN(C)S(=O)(=O)c1ccc(Nc2ccc(-c3ccc4c(c3)OCCO4)nn2)cc1	15	-3	16	69*
O=C(NCCc1ccccn1)c1ccc(OC2CCN(Cc3ccccn3)CC2)cc1	/	-7	/	?
CCC(C)Sc1nc(O)cc(=O)[nH]1 (stereo not given)	239*	27	21	97
CCc1ccc(N(C(=O)CNC(=O)c2ccco2)C(C(=O)NC2CCCC2)c2cccnc2)cc1 (stereo not given)	/	5	/	/
CC1(C)CC(=O)C=C(c2cc3ccccc3s2)C1	/	5	/	85*
COc1ccc(Cl)cc1C(=O)Nc1nnn(C)n1	6	-6	257*	/
Oc1ccc(C=Nc2ccc3ncccc3c2)c(O)c1	69*	/	17	/
CC1(C)Cc2nc3oc4c(=O)n(CC(=O)Nc5ccc(Cl)cc5)cnc4c3cc2CO1	6	-5	/	87*
CC(NC(=O)CCNC(=O)c1ccc(Br)cc1)c1ccc(S(N)(=O)=O)cc1 (stereo not given)	/	27	/	101
CCc1ccc2nc(NC(=O)Cn3cnc4ccccc4c3=O)sc2c1	20	-2	11	98
O=C(N/N=C/c1cccnc1)c1cc(-c2cccs2)nc2ccccc12	13	6	23	100
Cc1cc(C)cc(C(=O)NC2CC(C)(C)NC(C)(C)C2)c1	/	0	/	101
CCCSC1=N/C(=C\c2ccc3c(c2)OCO3)C(=O)S1	60*	24	52	97
Cc1ccc2c(c1)CCCN2C(=O)c1cc(C)on1	/	23	/	108
CCOC(=O)/C(C#N)=C(\O)c1ccc(NC(=O)c2ccc([N+](=O)[O-])cc2)cc1	59*	29	/	109
CCOc1c(O)ccc(C2NC(=O)N(C)C(C)=C2C(=O)OC)c1[N+](=O)[O-] (stereo not given)	168*	34	20	102
CCOc1ccc(N2C(=O)CC(SCCN)C2=O)cc1 (stereo not given)	6	3	267*	91
CCOC(=O)c1ccc(N=c2sc(C(=O)OC)cc(=O)n2Cc2ccc3c(c2)OCO3)cc1	6	-3	18	94
N#CCC(=O)Nc1ccccc1C(=O)O	7	3	264*	97
CCn1c(SCC(=O)C(C)(C)C)nnc1-c1cnccn1	4	-5	95*	84
CC(=O)c1ccc(S(=O)(=O)N2CCN(C(=O)CCC3CCCC3)CC2)cc1	/	14	/	81
SMILES	Avidin fluor	Arr AP2 block	GSH fluor	DSG3 Ab inh
COC(=O)c1ccc(C(=O)OC)c(NC(=O)COC(=O)c2ccccc2OC)c1	11	10	10	-8.0*
C[C@H](CO)N1C[C@H](C)[C@@H](CN(C)Cc2ccc(C(=O)O)cc2)Oc2ccc(NS(=O)(=O)c3cn(C)cn3)cc2C1=O	/	-1	/	106
Cc1nc(NS(=O)(=O)c2ccccc2)sc1NC(=O)OC(C)C	10	1	52	103
CC(=O)N/C(=C\c1ccccc1)C(=O)OCCCOC(=O)/C(=C/c1ccccc1)NC(C)=O	/	0	/	110
CCn1c(=O)c2sccc2n(CC(=O)NC2CCCCC2)c1=O	/	-11	/	122
CCOc1cccc(C=NNc2ccc(S(=O)(=O)Nc3ccccc3C(=O)O)cc2[N+](=O)[O-])c1O	/	1	/	118
O=C(CN1C(=O)/C(=C/c2ccco2)SC1=S)NC1CCS(=O)(=O)C1 (stereo not given)	/	6	/	-6.6*
Cc1ccc(C(=O)Nc2ccc(CC(=O)O)cc2)o1	6	-2	254*	104
COc1ccc(NC(=O)c2cc(-c3ccco3)nc3ccccc23)cc1S(=O)(=O)N1CCOCC1	2	-12	/	86
Cc1ccc(C(=O)Nc2ccc(NC(=O)c3ccc(C)o3)cc2)o1	/	18	/	123
O=C(O)c1ccc(-n2nnnc2SCc2ccccc2Br)cc1	/	5	/	94
COc1ccc(CSc2nc3ccccc3c(=O)n2CCCN2CCOCC2)cc1F	8	-2	16	117
